For assay [1], the target named is T1, Prostaglandin G/H synthase 1 (Homo sapiens, UniProt P23219). Put plainly: Inhibition of human Prostaglandin G/H synthase 1 at 10 ug/mL expressed as mean percent inhibition of control PGE-2 production. An outline of the steps: (§1)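 Human COX-1 and COX-2 genes expressed in a baculovirus system; microsomes prepared from High Five insect cells and used as the enzyme source. Activity read as PGE2 production. Each dose run in duplicate wells within each experiment, and values given as mean percent inhibition of control PGE2.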
T1 sequence (P23219 whole entry): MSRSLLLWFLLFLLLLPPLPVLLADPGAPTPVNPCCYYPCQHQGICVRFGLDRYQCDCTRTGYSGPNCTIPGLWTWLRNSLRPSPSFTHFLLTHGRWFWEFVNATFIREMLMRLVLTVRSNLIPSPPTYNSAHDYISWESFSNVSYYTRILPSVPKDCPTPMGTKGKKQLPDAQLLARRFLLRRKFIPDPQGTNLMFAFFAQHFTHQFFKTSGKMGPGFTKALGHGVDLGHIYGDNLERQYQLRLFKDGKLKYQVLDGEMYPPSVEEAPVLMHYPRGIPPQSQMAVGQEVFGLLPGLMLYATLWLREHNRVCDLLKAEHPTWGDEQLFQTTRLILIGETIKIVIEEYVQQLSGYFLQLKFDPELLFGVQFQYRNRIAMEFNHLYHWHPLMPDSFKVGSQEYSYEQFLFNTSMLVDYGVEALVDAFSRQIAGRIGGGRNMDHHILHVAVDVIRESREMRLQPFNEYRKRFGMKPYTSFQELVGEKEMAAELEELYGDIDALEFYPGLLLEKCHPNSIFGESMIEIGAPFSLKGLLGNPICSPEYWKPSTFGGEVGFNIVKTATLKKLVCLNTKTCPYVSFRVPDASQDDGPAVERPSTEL

In assay [2] the target is T1, Prostaglandin G/H synthase 1. The assay can be described thus: Inhibition of human Prostaglandin G/H synthase 1 at 1 ug/mL expressed as mean percent inhibition of control PGE-2 production. In a few lines: as §1
Assay [3] shares this target. The assay can be described thus: Inhibition of human Prostaglandin G/H synthase 1 at 0.1 ug/mL expressed as mean percent inhibition of control PGE-2 production. In a few lines: as §1

As for `CN1C(O)=C(C(=O)Nc2nccs2)c2cc(Cl)ccc2S1(=O)=O`, the values for the inhibition in assay [1], in assay [2] and in assay [3] were 98%, 76% and 18%, respectively.
With `CN1C(C(=O)Nc2ccccc2)=C(O)c2cc(F)ccc2S1(=O)=O`, the values for the inhibition in assay [1], in assay [2] and in assay [3] were 61%, 38% and 9%, respectively.
Regarding `Cc1ccc2c(c1)/C(=C(\O)Nc1ccccc1)C(=O)N(C)C2=O`, the inhibition (usually the relative decrease from the control value, in per cent) in assay [1] is 90%; in assay [2], 72%; in assay [3], 40%.
The like results for `COc1ccc2c(c1)C(O)=C(C(=O)Nc1ccc(Cl)cc1)N(C)S2(=O)=O` were, in that order, 14%, 13% and 9%.
As for `Cc1ccc2c(c1)C(O)=C(C(=O)Nc1ccc(Cl)cc1)N(C)S2(=O)=O`, the inhibition is 21% in assay [1], -1% in assay [2] and 0% in assay [3].
For the compound `CN1C(O)=C(C(=O)Nc2ccccc2)c2ccccc2S1(=O)=O`, the inhibition in assay [1] was determined as 100%; in assay [2], 92%; in assay [3], 65%.
On the same counts, the results for `CN1C(C(=O)Nc2ccc(Cl)cc2)=C(O)c2cc(F)ccc2S1(=O)=O` are 40%, 16% and 6%.
For `COc1ccc2c(c1)c1c(n2C)C(O)=C(C(=O)Nc2ccccc2)N(C)S1(=O)=O`, the inhibition in assay [1] was found to be 79%; in assay [2], 23%; in assay [3] it was 6%.
As to `CN1C(C(=O)Nc2nccs2)=C(O)c2c(c3cc(Cl)ccc3n2C)S1(=O)=O`, the results for the inhibition in assay [1], in assay [2] and in assay [3] were 95%, 80% and 16%, respectively.
The like results for `CN1C(C(=O)Nc2ccccn2)=C(O)c2c(c3ccccc3n2C)S1(=O)=O` were, in that order, 90%, 14% and 0%.
The like results for `CN1C(C(=O)Nc2nccs2)=C(O)c2c(c3ccccc3n2C)S1(=O)=O` were, in that order, 97%, 44% and -2%.
Regarding `Cc1coc(NC(=O)C2=C(O)c3ccccc3S(=O)(=O)N2C)n1`, the inhibition in assay [1] was -7%; in assay [2], 5%; in assay [3], 5%.
For `CN1C(C(=O)Nc2nccs2)=C(O)c2ccc3ccccc3c2S1(=O)=O`, the inhibition in assay [1] stood at 100%; in assay [2], 100%; in assay [3], 75%.
As for `O=C(Nc1cccc(Cl)c1)C1=C(O)c2cc(Cl)ccc2[S+]([O-])C1` (stereo unspecified), the figures for the inhibition in assay [1], in assay [2] and in assay [3] were 76%, 17% and 0%, respectively.
The like results for `Cc1cnc(NC(=O)C2=C(O)c3ccc(F)cc3S(=O)(=O)N2C)s1` were, in that order, 82%, 36% and -4%.
The like results for `Cc1cc2c(s1)C(C(=O)Nc1ccccn1)=C(O)N(C)S2(=O)=O` were, in that order, 82%, 53% and 15%.
The like results for `CN1C(c2nc3ccccc3[nH]2)=C(O)c2ccccc2S1(=O)=O` were, in that order, 16%, 4% and -4%.
Consider `Cc1cnc(NC(=O)C2=C(O)N(C)S(=O)(=O)c3ccc(Cl)cc32)s1`, for which the inhibition in assay [1] came out at 95%; in assay [2] it was 44%; in assay [3], 23%.
For the compound `CCn1c2c(c3ccccc31)S(=O)(=O)N(C)C(C(=O)Nc1ccccn1)=C2O`, the values for the inhibition in assay [1], in assay [2] and in assay [3] were 25%, -1% and -4%, respectively.
Regarding `CN1C(O)=C(C(=O)Nc2ccc(Cl)cc2Cl)c2cc(F)ccc2S1(=O)=O`, the inhibition is 100% in assay [1], 94% in assay [2] and 40% in assay [3].
The like results for `Cc1ccc2c(c1)/C(=C(\O)Nc1ccc(Cl)cc1Cl)C(=O)N(C)C2=O` were, in that order, 100%, 100% and 79%.
As to `CN1C(O)=C(C(=O)Nc2ccc(Cl)cc2Cl)c2c(ccc(Cl)c2Cl)S1(=O)=O`, the values for the inhibition in assay [1], in assay [2] and in assay [3] were 98%, 55% and 19%, respectively.
In the case of `COc1ccc2c(c1)S(=O)(=O)N(C)C(C(=O)Nc1ccccc1)=C2O`, the inhibition is 3% in assay [1], 15% in assay [2] and -8% in assay [3].
The like results for `CN1C(C(=O)Nc2ccccc2)=C(O)c2c(c3ccccc3n2C)S1(=O)=O` were, in that order, 93%, 31% and 9%.
On the same counts, the results for `Cc1ccc2c(c1)S(=O)(=O)N(C)C(C(=O)Nc1ccccn1)=C2O` are 45%, 29% and 18%.
On the same counts, the results for `O=C(Nc1cccc(Cl)c1)C1=C(O)c2ccccc2S(=O)(=O)C1` are 84%, 41% and 6%.
On to `Cc1cnc(NC(=O)C2=C(O)c3cc(F)ccc3S(=O)(=O)N2C)s1`, for which the inhibition was determined as 56% in assay [1], 21% in assay [2] and 2% in assay [3].
The like results for `CN1C(C(=O)Nc2nc(C(F)(F)F)cs2)=C(O)c2ccccc2S1(=O)=O` were, in that order, 72%, 19% and 8%.
The like results for `Cc1cnc(NC(=O)C2=C(O)c3sc(C)cc3S(=O)(=O)N2C)s1` were, in that order, 93%, 68% and 31%.
The like results for `CC1(C)Sc2ccccc2C(O)=C1C(=O)Nc1cccc(Cl)c1` were, in that order, 29%, 20% and 3%.
Take `Cc1cc(NC(=O)C2=C(O)c3ccccc3S(=O)(=O)N2C)no1`: the results for the inhibition in assay [1], in assay [2] and in assay [3] were 10%, 7% and -2%, respectively.
As to `Cc1cnc(NC(=O)C2=C(O)c3ccc(Cl)cc3S(=O)(=O)N2C)s1`, the figures for the inhibition in assay [1], in assay [2] and in assay [3] were 85%, 36% and -9%, respectively.
As for `COc1ccc2c(c1)c1c(n2C)C(O)=C(C(=O)Nc2nccs2)N(C)S1(=O)=O`, the inhibition in assay [1] was 86%; in assay [2], 33%; in assay [3], 3%.
The like results for `Cc1cnc(NC(=O)C2=C(O)c3c(c4ccccc4n3C)S(=O)(=O)N2C)s1` were, in that order, 97%, 32% and 1%.
The like results for `Cc1ccc2c(c1)S(=O)(=O)N(C)C(O)=C2C(=O)Nc1ccccc1Cl` were, in that order, 97%, 98% and 63%.
In the case of `Cc1cc2c(s1)S(=O)(=O)N(C)C(C(=O)Nc1ccccc1F)=C2O`, the inhibition amounted to 100% in assay [1], 96% in assay [2] and 78% in assay [3].
Regarding `Cc1nnc(NC(=O)C2=C(O)c3ccccc3S(=O)(=O)N2C)s1`, the inhibition in assay [1] was determined as 2%; in assay [2], 18%; in assay [3], 0%.
For the compound `Cc1cnc(NC(=O)C2=C(O)c3ccccc3S(=O)(=O)N2)s1`, the results for the inhibition in assay [1], in assay [2] and in assay [3] were 41%, 18% and 14%, respectively.
The like results for `CN1C(O)=C(C(=O)Nc2ccc(Br)cc2)c2ccccc2S1(=O)=O` were, in that order, 100%, 88% and 54%.
The like results for `Cc1cnc(N/C(O)=C2\C(=O)N(C)C(=O)c3ccc(Cl)cc32)s1` were, in that order, 76%, 35% and 5%.
The like results for `O=C1/C(=C(/O)Nc2ccc(Cl)cc2Cl)c2cc(Cl)ccc2C(=O)N1Cc1ccccc1` were, in that order, 100%, 84% and 6%.
For the compound `Cc1ccc2c(c1)C(O)=C(C(=O)Nc1ncc(C)s1)N(C)S2(=O)=O`, the results for the inhibition in assay [1], in assay [2] and in assay [3] were 24%, 14% and 0%, respectively.
The like results for `CN1C(C(=O)Nc2ccccn2)=C(O)c2sc3cc(Cl)ccc3c2S1(=O)=O` were, in that order, 93%, 100% and 69%.
Take `CN1C(O)=C(C(=O)Nc2ccc(F)cc2F)c2cc(F)ccc2S1(=O)=O`: the inhibition in assay [1] is 97%; in assay [2] it was 73%; in assay [3], 22%.
On to `CN1C(O)=C(C(=O)Nc2ccccn2)c2ccccc2S1(=O)=O`, for which the inhibition in assay [1] came to 53%; in assay [2], 17%; in assay [3], 10%.
The like results for `CN1C(O)=C(C(=O)Nc2ccccc2)c2c(ccc3ccccc23)S1(=O)=O` were, in that order, 72%, 54% and 18%.
Regarding `CCc1cnc(NC(=O)C2=C(O)c3ccccc3S(=O)(=O)N2C)s1`, the inhibition in assay [1] is 30%; in assay [2], 23%; in assay [3], -4%.
